Here are results for 21 molecules from ChEMBL document CHEMBL1765049, “Inhibitory properties of 2-substituent-1H-benzimidazole-4-carboxamide derivatives against enteroviruses” (Bioorg Med Chem, 2011).

pIC50: −log10 of the molar value.

One data set has as its system Coxsackievirus B3. Nature of the data set: Antiviral activity against Coxsackievirus B3 infected in african green monkey Vero cells assessed as inhibition of viral growth after 24 hrs by Reed-Muench method. Format: functional, organism-based. The following applies: Enterovirus B. Summed up: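 Vero cells were seeded and after 24 h exposed to virus for 2 h. Compounds were then added after being dissolved in DMSO and diluted in culture medium. Cell-control and virus-control wells were run alongside. Cytopathic effect was scored once the virus wells exceeded grade 4. The 50% inhibitory concentration of virus growth was calculated by the Reed–Muench method.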

The nature of data set [1]: Cytotoxicity against african green monkey Vero cells. Type of data set: cell-based. The note with it: chlorocebus sabaeus, Vero cells; read-out: TC50 (the source's name). The essentials: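 TC50 is the compound concentration killing 50% of Vero cells (inhibiting cell growth by 50%). Compounds were dissolved in DMSO and diluted in medium, then added to seeded Vero cells. Cell wells were examined when cytopathic effect in virus-infected control wells exceeded grade 4.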

Data set [2] is described as follows: Selectivity index, ratio of TC50 for african green monkey Vero cells to IC50 for Coxsackievirus B3. The following applies: read-out: Selectivity Index. Type of data set: toxicity, cell-based. Summed up:
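Selectivity index is calculated as TC50 in Vero cells divided by the antiviral IC50 against the named enterovirus. Both values come from the same Vero cytopathic-effect assay, with compounds dissolved in DMSO and diluted in medium.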

On to `NC(=O)c1cccc2[nH]c(-c3cccnc3)nc12`, for which, in the data set on Coxsackievirus B3, the pIC50 (as a rule, −log10 of the IC50, conventionally taken in molar units) was 4.59. Besides, the CC50 in data set [1] stood at 77.7 µM. The selectivity ratio in data set [2] was found to be 3.
For `Cc1csc(NC(=O)c2cccc3[nH]c(-c4ccncc4)nc23)n1` the same measures were 4.67, 111 µM and 5.2.
As for `C[C@@H](NC(=O)c1cccc2[nH]c(-c3ccco3)nc12)[C@H](O)c1ccc(Cl)cc1`, the negative-log IC50 (pIC50) with Coxsackievirus B3 was 4.87. Besides, in data set [1], the CC50 stood at 162 µM. In addition, the selectivity ratio in data set [2] worked out at 12.1.
On to `O=C(N[C@H](CO)[C@H](O)c1ccc([N+](=O)[O-])cc1)c1cccc2[nH]c(-c3cccnc3)nc12`, for which the pIC50 in the data set on Coxsackievirus B3 is 4.54. The CC50 in data set [1] came to 148 µM. Besides, the selectivity ratio in data set [2] turned out to be 5.2.
For `O=C(NCCO)c1cccc2[nH]c(-c3ccccn3)nc12` the same measures were 3.88, 568 µM and 4.3.
Turning to `O=C(Nc1ccccc1F)c1cccc2[nH]c(-c3ccc([N+](=O)[O-])o3)nc12`, the pIC50 with Coxsackievirus B3 is 4.60. Also, the CC50 in data set [1] was 75.9 µM. In addition, in data set [2], the selectivity ratio came to 3.
`O=C(Nc1ccccc1F)c1cccc2[nH]c(-c3ccccn3)nc12`: in the data set with Coxsackievirus B3, the pIC50 is 5.79. Moreover, the CC50 in data set [1] amounted to 54.7 µM. For the same molecule, the selectivity ratio in data set [2] was 28.4.
Turning to `O=C(NCCO)c1cccc2[nH]c(-c3cccnc3)nc12`, the pIC50 in the data set on Coxsackievirus B3 was 4.04. The CC50 in data set [1] amounted to 682 µM. Also, the selectivity ratio in data set [2] stood at 7.5.
For `O=C(Nc1ccccc1F)c1cccc2[nH]c(-c3ccco3)nc12` the same measures were 5.48, 25 µM and 7.5.
As to `O=C(N[C@H](CO)[C@H](O)c1ccc([N+](=O)[O-])cc1)c1cccc2[nH]c(-c3ccncc3)nc12`, the pIC50 in the data set with Coxsackievirus B3 was 4.52. In data set [1], the CC50 is 123 µM. For the same molecule, the selectivity ratio in data set [2] was found to be 4.1.
The matching figures for `O=C(N[C@H](CO)[C@H](O)c1ccc([N+](=O)[O-])cc1)c1cccc2[nH]c(-c3ccco3)nc12`: 4.42, 152 µM and 4.
As for `O=C(Nc1ccccc1)c1cccc2[nH]c(-c3ccccn3)nc12`, the pIC50 with Coxsackievirus B3 was 6.34. In data set [1], the CC50 worked out at 17.9 µM. The selectivity ratio in data set [2] amounted to 38.9.
In the case of `O=C(Nc1ccccc1F)c1cccc2[nH]c(-c3ccncc3)nc12`, the pIC50 with Coxsackievirus B3 is 4.43. Moreover, in data set [1], the CC50 came out at 111 µM. Moreover, in data set [2], the selectivity ratio came to 3.
In the case of `O=C(Nc1ccccc1)c1cccc2[nH]c(-c3ccncc3)nc12`, the pIC50 in the data set on Coxsackievirus B3 was 4.91. Besides, the CC50 in data set [1] worked out at 49.8 µM. The selectivity ratio in data set [2] came to 4.
Regarding `O=C(Nc1ccccc1F)c1cccc2[nH]c(-c3cccnc3)nc12`, the negative-log IC50 (pIC50) with Coxsackievirus B3 is 5.01. For the same molecule, the CC50 in data set [1] was found to be 54.7 µM. The selectivity ratio in data set [2] was determined as 3.2.
For `C[C@@H](NC(=O)c1cccc2[nH]c(-c3ccc([N+](=O)[O-])o3)nc12)[C@H](O)c1ccc(Cl)cc1`, the pIC50 with Coxsackievirus B3 was 4.79. The CC50 in data set [1] was found to be 48.6 µM. The selectivity ratio in data set [2] was 3.
Consider `O=C(N[C@H](CO)[C@H](O)c1ccc([N+](=O)[O-])cc1)c1cccc2[nH]c(-c3ccc([N+](=O)[O-])o3)nc12`, for which the pIC50 in the data set on Coxsackievirus B3 is 4.64. Besides, the CC50 in data set [1] amounted to 68.7 µM. Besides, the selectivity ratio in data set [2] is 3.
As for `O=C(NCCO)c1cccc2[nH]c(-c3ccncc3)nc12`, in data set [1], the CC50 worked out at 498 µM.
As for `Cc1csc(NC(=O)c2cccc3[nH]c(-c4cccnc4)nc23)n1`, the pIC50 in the data set with Coxsackievirus B3 is 4.79. The CC50 in data set [1] was found to be 111 µM. Also, the selectivity ratio in data set [2] came out at 6.8.
As to `Cc1csc(NC(=O)c2cccc3[nH]c(-c4ccccn4)nc23)n1`, the pIC50 in the data set with Coxsackievirus B3 was 5.75. For the same molecule, the CC50 in data set [1] turned out to be 17.7 µM. The selectivity ratio in data set [2] stood at 10.
Turning to `NC(=O)c1cccc2[nH]c(-c3ccccn3)nc12`, the pIC50 in the data set on Coxsackievirus B3 was 4.51. The CC50 in data set [1] was 224 µM. Also, the selectivity ratio in data set [2] is 7.3.
